# Reference: article PMC9197538 (CPT: Pharmacometrics & Systems Pharmacology, 2022)
# Key:
# [1] = single oral dose radiolabeled mobocertinib 160 mg; cited from earlier work
# [2] = cited from earlier work
# [3] = low‐fat or high‐fat meal compared with fasting; cited from earlier work
# [4] = format: in vivo, human
# Outline: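 Joint semi-mechanistic fit of plasma data for the parent and two active metabolites, from healthy-volunteer single doses (20–160 mg) and patient q.d. dosing. Parent: two compartments, three absorption transit compartments. Metabolites: two and one compartments. An enzyme compartment's production follows Emax/EC50 on the molar sum, assuming equal molar potency. IIV is exponential, log-normal. BLOQ handled by modified M6.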
# [5] = tested on: EGFRex20ins‐positive mNSCLC; settings: 160 mg q.d., cited from earlier work
# [6] = tested on: CYP3A; settings: cited from earlier work
# [7] = no reference given; cited from earlier work
# [8] = after single‐dose administration; cited from earlier work
# [9] = Model-based simulations of exposure; set-up: species or system human; settings: age 18–86 years, race, sex, body weight 37.3–132 kg, mild‐to‐moderate renal impairment, mild‐to‐moderate hepatic impairment
# [10] = final population PK model, untransformed parameter
# [11] = platinum‐pretreated patients with EGFRex20ins‐positive mNSCLC
compound,measurement,setting,value
C=CC(=O)Nc1cc(Nc2ncc(C(=O)OC(C)C)c(-c3cn(C)c4ccccc34)n2)c(OC)cc1N(C)CCN(C)C [mobocertinib],dose recovered in feces,[1],~ 76%
same,dose recovered in urine,[1],4%
same,percentage of administered dose recovered in feces as this moiety,[1],~ 6%
same,percentage of administered dose recovered in urine as this moiety,[1],~ 1%
same,decrease of molar sum AUC0–∞,[2]; co‐administration with strong CYP3A inducer rifampin,95%
same,"increase of molar sum AUC0–∞ of mobocertinib, AP32960, and AP32914",[2]; co‐administration with strong CYP3A inhibitor itraconazole,527%
same,food effect on molar sum AUC,[3],no clinically meaningful differences
same,IIV CL/F,[4]; [10],49.6%
same,IIV Ka (interindividual variability),[4]; [10],45.7%
same,IIV Vc/F,[4]; [10],48.7%
same,"Ka, absorption rate constant",[4]; [10],2.12 h⁻¹
same,"Residual variability, additive error on log scale",[4]; [10],41.4%
same,"Kenz, rate constant for enzyme synthesis/degradation","[4]; final population PK model, enzyme (auto-induction) compartment",0.00392 h⁻¹
same,"Emax, maximal induction effect","[4]; final population PK model, enzyme compartment, molar sum of the three moieties",0.781
same,Vd/F,"[4]; human, plasma, oral, Vss/F, apparent volume of distribution at steady state, geometric mean (%CV 38%), derived from the final population PK model",3510 L
same,median duration of response per IRC,[5],17.5 months
same,median overall survival,[5],24.0 months
same,confirmed objective response rate (ORR) per independent review committee (IRC),[5]; [11],28%
same,confirmed objective response rate (ORR) per investigators,[5]; [11],35%
same,CYP3A substrate and inducer status (in vitro),[6],both substrates and inducers of CYP3A
same,CYP3A inhibition and induction (in vitro),"[6]; ref data on file, Takeda Development Center Americas",inhibitors and inducers of CYP3A
same,Biopharmaceutics Classification System class,[7],Class 1
same,permeability,[7],high permeability
same,solubility,[7],highly soluble
same,mean half‐life,[8],20 h
same,effect of covariates on mobocertinib PK,[9],No clinically meaningful differences
